Experimental data collected from several papers.
Protocols differ between the studies behind these lines.
Target: cAMP-dependent protein kinase catalytic subunit alpha (PRKACA, Homo sapiens, UniProt P17612)

SMILES	test	setting	quantity	value
O=C(CSc1nc2nccnc2c(=O)n1CCc1ccccc1)Nc1nccs1	enzyme activity, inhibitor	10 µM	inhibition	6%
Oc1cccc(-c2nc(N3CCOCC3)c3oc4ncccc4c3n2)c1	enzyme activity, inhibitor	10 µM	remaining activity	100%
COc1cc(Cl)c(C(=O)N[C@@H](CN[C@H]2CC[C@@H](N)CC2)Cc2ccc(C#N)cc2)cc1-c1ccc(CN[C@H](C)c2ccc(C)cc2)o1	enzyme activity, inhibitor	1 µM	remaining activity	106%
Cn1c(=O)n(-c2ccc(C(C)(C)C#N)cc2)c2c3cc(-c4cnc5ccccc5c4)ccc3ncc21	enzyme activity, inhibitor	10 µM	remaining activity	82%
COc1cc2ncnc(Nc3ccc(Oc4ccccc4)cc3C)c2cc1OC	enzyme activity, inhibitor	1 µM	inhibition	3%
Nc1nc(Nc2ccccc2)sc1C(=O)c1c(F)cccc1F	enzyme activity, inhibitor	10 µM	remaining activity	90%
C=CC(=O)Nc1cc(Nc2nccc(Nc3cc(Cl)c(F)cc3C(C)(C)O)n2)c(OC)cc1N1CC[C@@H](N(C)C)C1	enzyme activity, inhibitor	1 µM	inhibition	7%
N[C@@H]1CCN(c2nccc(-c3cnn4ncccc34)n2)C1	cell-free assay	1 µM	remaining signal	96%
C[C@@H](N)[C@H]1CC[C@H](C(=O)Nc2ccncc2)CC1	cell-free assay, inhibitor	0.5 µM	remaining signal	97.8%
CCCOc1ccc(OC)c(F)c1C(=O)c1ccc(C(=O)N[C@@H]2CNC[C@H]2NC(=O)c2ccc3[nH]ncc3c2)cc1	enzyme activity, inhibitor	10 µM	remaining activity	1%
Cn1c2c(c3ccc(Cl)c(Cl)c31)C(C#N)C1(CCOCC1)NC2=O (stereo not drawn)	thermal stability, DSF	10 µM	ΔTm	0.1 °C
Cc1ccc(C(=O)NCc2ccsc2)cc1C#Cc1cn(C(C)C)c2ncnc(N)c12	enzyme activity, inhibitor	1 µM	activity vs control	103%
CN(C)c1ncnc(-c2ccc3nc(Nc4cc(CN5CCN(C(=O)CC(F)(F)F)CC5)ccn4)[nH]c3c2)c1Cl	cell-free assay, competition with immobilised ligand	1 µM	remaining binding	100%
CCN(CC)CCNC(=O)c1c(C)[nH]c(/C=C2\C(=O)Nc3ccc(F)cc32)c1C	enzyme activity, inhibitor	10 µM	inhibition	59%
CCN(CC)c1ccc(C2=NNC(=O)CC2C)cc1[N+](=O)[O-] (stereo not drawn)	enzyme activity, inhibitor	10 µM	remaining activity	100%
COc1cc(Nc2cnc(C#N)c(O[C@H](C)CN(C)C)n2)ncc1-c1cnn(C)c1	enzyme activity, inhibitor, radiometric	1 µM	remaining activity	104%
NS(=O)(=O)c1cc(NC(=O)Cc2ccccc2)ccc1Oc1cccc(Cl)c1	cell-free assay, competition with immobilised ligand	1 µM	remaining binding	94%
Nc1ncnc2occ(-c3ccc(NC(=O)Nc4cc(C(F)(F)F)ccc4F)cc3)c12	enzyme activity, inhibitor	20 µM	remaining activity	12%
CC1=C(C#N)C(c2ccc3c(c2)c(NC(=O)c2ccccc2C)nn3C)C(C#N)=C(C)N1	cell-free assay, competition with immobilised ligand	1 µM	remaining binding	77%
CNc1cccc2cc(C(=O)Nc3ccc(C(=O)O)cc3)c(=O)[nH]c12	enzyme activity, inhibitor	10 µM	inhibition	-8.1%
CN(C)C1CCN(CC#Cc2nn(C3CCCC3)c3nc(NCc4ccccc4)ncc23)C1 (stereo not drawn)	enzyme activity, inhibitor, FRET	1 µM	inhibition	6%

SMILES	test	setting	quantity	value
FC(F)(F)Oc1cccc(-c2cnc3ccc(-c4ccncc4)nn23)c1	enzyme activity, inhibitor, radiometric	5 µM	activity vs control	106%
Cn1c2c(Cl)c(Cl)ccc2c2cn[nH]c(=O)c21	thermal stability, DSF	10 µM	ΔTm	0.6 °C
CC(C)(C)c1nc2c(s1)c1nc(N)ncc1c1ccc(NS(=O)(=O)c3c(F)cccc3F)c(F)c12	enzyme activity, inhibitor, radiometric	1 µM	remaining activity	104%
Cc1ccc(Nc2nccc(N(C)c3ccc4c(C)n(C)nc4c3)n2)cc1S(N)(=O)=O	enzyme activity, inhibitor	10 µM	inhibition	19%
Cc1cc(NC(=O)c2cccc(S(F)(F)(F)(F)F)c2)cc(-n2ccn3nc(-c4cccnc4)cc23)c1	cell-free assay, competition with immobilised ligand	1 µM	remaining binding	100%
Cn1c2c(Cl)c(Cl)ccc2c2cc(N)[nH]c(=O)c21	thermal stability, DSF	10 µM	ΔTm	0.1 °C
CC(C)(C)C(=O)c1sc(NC2CCCCC2)nc1N	enzyme activity, inhibitor	10 µM	remaining activity	106%
CC(=O)C1=C(C)N(c2cccc(C(F)(F)F)c2)C(=O)N[C@@H]1c1ccc(C#N)nc1	cell-free assay, competition with immobilised ligand	1 µM	remaining binding	92.3%
Cc1cnc(NC2CCOCC2)nc1-n1cnc(C(=O)NC(CN)c2cc(F)cc(Cl)c2)c1 (stereo not drawn)	enzyme activity, inhibitor, radiometric	1 µM	remaining activity	45%
CC(C)c1ccc(NC(=O)c2cccs2)c(-c2nc3ccccc3[nH]c2=O)c1	enzyme activity, inhibitor	1 µM	activity vs control	108%
CCOC(=O)c1cc2cc(-c3cc(C(=O)NCc4ccc(C(=O)O)cc4)nn3C)ccc2[nH]1	cell-free assay, competition with immobilised ligand	0.1 µM	remaining binding	85%
Cn1cnc(Br)c1C1=CN(c2ncnc3[nH]cnc23)CCS1	enzyme activity, inhibitor, radiometric	2 µM	inhibition	90.2%
CN(c1nccc(-c2cnn3ncccc23)n1)C1CC1	cell-free assay	1 µM	remaining signal	100%
Cc1cc(-n2nc(Cc3cc(F)cc(C(F)(F)F)c3)nc2C)ccc1C(N)=O	cell-free assay, competition with immobilised ligand	1 µM	remaining binding	100%
Cc1cc(NC(=O)c2cccc3cc(-c4cccc5[nH]nc(N)c45)ccc23)ccc1F	enzyme activity, inhibitor	0.1 µM	activity vs control	100%
COc1cc2ncnc(Nc3ccc(F)c(Cl)c3)c2cc1OCCCN1CCOCC1	cell-free assay	0.5 µM	remaining signal	96.3%
Cn1c2c(c3ccc(Cl)c(Cl)c31)C(C#N)C1(CCCC1)NC2=O (stereo not drawn)	thermal stability, DSF	10 µM	ΔTm	-0.6 °C
O=C1Nc2ccc(Cl)cc2C1=Cc1cc(Cl)c(O)c(Cl)c1	cell-free assay	0.5 µM	remaining signal	101%
Cn1c2c(c3ccc(Cl)c(Cl)c31)C(C#N)C1(CCNCC1)NC2=O (racemic)	thermal stability, DSF	10 µM	ΔTm	3.3 °C
O=C(NCCCC1CCCCC1)c1ccc(CNC(=O)c2cnn(-c3ccccc3)c2C(F)(F)F)cc1	cell-free assay, competition with immobilised ligand	0.1 µM	remaining binding	100%
Cc1sc(C(=O)NC2COC2)cc1-n1cc(NC(=O)Nc2c(F)cccc2Cl)cn1	enzyme activity, inhibitor	10 µM	remaining activity	94.5%
